Experimental data from ChEMBL document CHEMBL1156683, “Basic 3-hydroxypyridin-4-ones: potential antimalarial agents” (Eur J Med Chem, 2008).

Legend:
[1] = tested on: Plasmodium falciparum; assay: Antimalarial activity against chloroquine-resistant Plasmodium falciparum TM267TR after 24 hrs by [3H]hypoxanthine; assay type: functional, organism-based
Summary of the method: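 Clone maintained in human red cells in RPMI 1640 with 10% human serum, 25 mM HEPES and 25 mM NaHCO₃. Cultures were sorbitol-synchronized, washed, then diluted with normal red cells to 1% hematocrit and 0.5% parasitemia. Incubated with serial dilutions of chelator. ³H-hypoxanthine pulse for a further 18 h, then harvested and counted by scintillation. IC₅₀ by non-linear regression of triplicate dose-response curves.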

[2] = Dissociation constant, pKa corresponding to dissociation of the 3-hydroxyl group by spectrophotometric titration; assay type: physicochemical
Summary of the method: (§1)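 Ligand protonation constants from an automated titration system, potentiometric and spectrophotometric read-outs. Values optimized by non-linear least-squares regression, accuracy ±0.02 pH unit.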

[3] = tested on: Rattus norvegicus; assay: Iron-clearing efficiency in po dosed [59Fe]ferritin-loaded Wistar rat assessed as iron mobilization; assay type: functional
Summary of the method: (§2)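 Male Wistar rats, normal, fasted, 190–230 g. Hepatocytes labelled with ⁵⁹Fe by tail-vein [⁵⁹Fe]ferritin; chelator given orally 1 h later, controls received water. Individual metabolic cages collected urine and faeces; food allowed 1 h after dosing, water unrestricted. Killed 24 h after ferritin; liver and gastrointestinal tract with contents and faeces gamma counted.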

[4] = Dissociation constant, pKa corresponding to deprotonation of the basic substituent by spectrophotometric titration; assay type: physicochemical; summary of the method: as §1
[5] = Dissociation constant, pKa corresponding to deprotonation of the basic substituent by potentiometric titration; assay type: physicochemical; summary of the method: as §1
[6] = Partition coefficient, log P of the compound; assay type: physicochemical; conditions: octanol/water
Summary of the method: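 Calculated from the measured octanol/MOPS pH 7.4 distribution coefficient divided by the fraction of neutral species at pH 7.4, which is derived from the measured pKa values.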

[7] = Dissociation constant, pKa corresponding to protonation of the 4-hydroxy group by potentiometric titration; assay type: physicochemical; summary of the method: as §1
[8] = Dissociation constant, pKa corresponding to protonation of the 4-hydroxy group by spectrophotometric titration; assay type: physicochemical; summary of the method: as §1
[9] = tested on: Rattus norvegicus; assay: Iron-clearing efficiency in po dosed [59Fe]ferritin-loaded Wistar rat assessed as iron removal; assay type: functional; summary of the method: as §2
[10] = Octanol-MOPS buffer distribution coefficient, DC at pH 7.4; assay type: physicochemical; conditions: octanol/water
Summary of the method: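 Automated continuous-flow filter-probe method, 1-octanol versus 50 mM MOPS buffer pH 7.4, phases mutually presaturated. Compound dissolved in buffer to absorbance 0.5–1.5 units at a preselected wavelength; aqueous phase separated by hydrophilic cellulose filter and read by absorbance. n = 5.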

[11] = Dissociation constant, pKa corresponding to dissociation of the 3-hydroxyl group by potentiometric titration; assay type: physicochemical; summary of the method: as §1

SMILES	IC50 [1]	pKa [2]	Activity [3]	pKa [4]	pKa [5]	logP [6]	pKa [7]	pKa [8]	Activity [9]	D [10]	pKa [11]
Cc1c(O)c(=O)ccn1CCCn1ccnc1	85 µM	9.82	5.3%	6.71	6.6	-0.392	3.13	3.08	1.4%	0.344	9.92
Cc1cc(=O)c(O)c(CN2CCCCC2)n1C	23 µM	10.3	–	6.98	7.07	0.559	2.5	2.73	–	2.536	10.8
Cc1c(O)c(=O)ccn1C [DEFERIPRONE]	67.5 µM	–	13.4%	–	–	–	–	–	9.5%	0.17	–
CCc1c(O)c(=O)ccn1CCN(C)C	85 µM	9.58	20.3%	7.16	6.88	-0.114	2.62	2.68	16.4%	0.538	9.66
O=c1cc(CN2CCCCC2)n(CCN2CCCCC2)cc1O	21.5 µM	8.95	–	7.6	7.58	1.84	1.16	2.04	–	26.11	8.83
CCN(CC)CCn1ccc(=O)c(O)c1C	50 µM	9.6	12.4%	7.5	7.53	0.059	2.63	2.66	8.5%	0.493	9.65
O=c1ccn(CCN2CCCCC2)c(CO)c1O	10 µM	9.24	23.3%	7.43	7.35	0.019	2.25	2.2	19.4%	0.501	9.28
Cc1c(O)c(=O)ccn1CCN1CCOCC1	50 µM	9.68	–	4.91	4.89	-0.909	2.67	2.64	–	0.122	9.71
CCc1c(O)c(=O)ccn1CC	55 µM	–	58.3%	–	–	0.257	–	–	54.4%	1.79	–
Cn1c(CO)cc(=O)c(O)c1CN1CCCCC1	29 µM	10.4	–	6.67	6.74	0.295	2.14	2.41	–	1.636	10.5
Cc1c(O)c(=O)ccn1CCN1CCCCC1	35 µM	9.71	22.7%	7.47	7.42	0.31	2.77	2.88	18.8%	0.96	9.63
CCn1ccc(=O)c(O)c1C(C)O (stereo unspecified)	45 µM	–	48.4%	–	–	-0.557	–	–	44.5%	0.266	–
CC(O)c1c(O)c(=O)ccn1CCN1CCCCC1 (stereo unspecified)	8 µM	8.73	23.1%	7.35	7.37	0.242	2.17	2.14	19.2%	0.908	8.7
CCc1c(O)c(=O)ccn1CCN1CCCCC1	25 µM	9.7	30.4%	7.38	7.34	0.946	2.73	2.74	26.5%	4.591	9.67
Cc1c(O)c(=O)ccn1CCN(C)C	80 µM	9.58	13%	7.02	7.05	-0.657	2.74	2.86	9.1%	0.154	9.75
CCc1c(O)c(=O)ccn1CCCn1ccnc1	65 µM	9.66	6.8%	6.47	6.55	-0.326	3.09	3.15	2.9%	0.42	9.71
Cn1cc(O)c(=O)cc1CN1CCCCC1	31 µM	8.86	–	6.72	6.74	0.64	2.15	2.16	–	3.493	8.85
Cn1c(CO)cc(=O)c(O)c1CN1CCOCC1	35 µM	9.75	–	4.99	5.1	-0.765	1.98	2.14	–	0.17	9.77
Cc1cc(=O)c(O)c(CN2CCOCC2)n1C	50 µM	9.72	–	4.82	4.89	-0.435	2.38	2.43	–	0.364	10.1
